# The source made the active and inactive calls. The calls are words filed in the database; no cut-off is given here. Non-standard residues stand in square brackets, D forms with d. Residues, ends and D or L forms follow the SMILES beside them. ξ: configuration not given here. Aoe(9ξ) = N[C@@H](CCCCCC(=O)C1CO1)C(=O)O; dPip = O=C(O)[C@H]1CCCCN1
# How the values were obtained:
# [1] = biological target: T1, Histone deacetylase HD2 (Zea mays) (UniProt Q94F81); experiment: Ability to inhibit maize histone deacetylase enzyme in vitro using [3H]acetate-prelabeled chicken reticulocyte histones at 24 uM
# T1 sequence (whole entry): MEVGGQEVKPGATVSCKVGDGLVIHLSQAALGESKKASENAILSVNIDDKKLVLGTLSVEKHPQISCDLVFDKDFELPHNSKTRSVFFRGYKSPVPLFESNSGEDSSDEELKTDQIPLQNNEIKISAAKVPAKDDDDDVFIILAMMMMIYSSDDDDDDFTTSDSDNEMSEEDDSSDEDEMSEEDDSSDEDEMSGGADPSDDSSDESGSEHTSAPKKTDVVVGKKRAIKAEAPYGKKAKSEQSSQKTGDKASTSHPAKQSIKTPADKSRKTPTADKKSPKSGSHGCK
# How it was run: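 Maize HD2 purified by anion exchange, heparin/histone affinity and size exclusion chromatography. Enzyme incubated 30 min at 30 °C with [3H]acetate-prelabeled chicken reticulocyte core histones (1 mg/mL stock). Reaction stopped with HCl/acetate plus ethyl acetate, then centrifuged. Released [3H]acetic acid in the upper phase counted by liquid scintillation. Blank solvent served as negative control. Triple determinations.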
# Histone deacetylase HD2 [2] = biological target: T2, Histone deacetylase HD2 (Zea mays, UniProt Q94F81); experiment: Concentration required for inhibition of histone deacetylase HD2 in vitro.
# T2 sequence (Q94F81 whole entry): T1 sequence (whole entry)
# Histone deacetylase HD2 [3] = biological target: T2, Histone deacetylase HD2; experiment: (§1) Inhibitory concentration against histone deacetylase HD2 enzyme.
# How it was run: (§2)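 Maize HD2, purified by anion exchange, heparin/histone affinity and size exclusion chromatography, incubated 30 min at 30 °C with [3H]acetate-prelabeled chicken reticulocyte core histones (1 mg/mL). Stopped with HCl/acetate and extracted into ethyl acetate. Released [3H]acetic acid in the upper phase was counted by liquid scintillation. Compounds started at 40 µM and active ones were diluted further. Blank solvents served as negative controls. IC50 values are from triple determinations.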
# [4] = biological target: T1, Histone deacetylase HD2 (Zea mays); experiment: Ability to inhibit maize histone deacetylase enzyme in vitro using [3H]acetate-prelabeled chicken reticulocyte histones at 25.7 uM; how it was run: as §2
# [5] = biological target: T1, Histone deacetylase HD2 (Zea mays); experiment: Ability to inhibit maize histone deacetylase enzyme in vitro using [3H]acetate-prelabeled chicken reticulocyte histones at 23.9 uM; how it was run: as §2
# [6] = biological target: T1, Histone deacetylase HD2 (Zea mays); experiment: Ability to inhibit maize histone deacetylase enzyme in vitro using [3H]acetate-prelabeled chicken reticulocyte histones at 23.3 uM; how it was run: as §2
# [7] = biological target: T1, Histone deacetylase HD2 (Zea mays); experiment: Ability to inhibit maize histone deacetylase enzyme in vitro using [3H]acetate-prelabeled chicken reticulocyte histones at 26 uM; how it was run: as §2
# [8] = biological target: T1, Histone deacetylase HD2 (Zea mays); experiment: Ability to inhibit maize histone deacetylase enzyme in vitro using [3H]acetate-prelabeled chicken reticulocyte histones at 21.3 uM; how it was run: as §2
# [9] = biological target: T1, Histone deacetylase HD2 (Zea mays); experiment: Ability to inhibit maize histone deacetylase enzyme in vitro using [3H]acetate-prelabeled chicken reticulocyte histones at 20.8 uM; how it was run: as §2
# [10] = biological target: T1, Histone deacetylase HD2 (Zea mays); experiment: Ability to inhibit maize histone deacetylase enzyme in vitro using [3H]acetate-prelabeled chicken reticulocyte histones at 28.2 uM; how it was run: as §2
# [11] = biological target: T1, Histone deacetylase HD2 (Zea mays); experiment: Ability to inhibit maize histone deacetylase enzyme in vitro using [3H]acetate-prelabeled chicken reticulocyte histones at 30 uM; No inhibition; how it was run: as §2
# [12] = biological target: T1, Histone deacetylase HD2 (Zea mays); experiment: as §1; how it was run: as §2
# [13] = biological target: T1, Histone deacetylase HD2 (Zea mays); details: 25 uM
# [14] = biological target: T1, Histone deacetylase HD2 (Zea mays); experiment: Ability to inhibit maize histone deacetylase enzyme in vitro using [3H]acetate-prelabeled chicken reticulocyte histones at 25.8 uM; how it was run: as §2
# [15] = biological target: T1, Histone deacetylase HD2 (Zea mays); experiment: Ability to inhibit maize histone deacetylase enzyme in vitro using [3H]acetate-prelabeled chicken reticulocyte histones at 29 uM
# How it was run: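 Maize HD2 purified by anion exchange, heparin/histone affinity and size exclusion chromatography. Enzyme incubated 30 min at 30 °C with [3H]acetate-prelabeled chicken reticulocyte core histones (1 mg/mL). Stopped with HCl/acetate, then extracted into ethyl acetate; released [3H]acetic acid in the upper phase counted by liquid scintillation. Triple determinations; blank solvent as negative control.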
# [16] = biological target: T1, Histone deacetylase HD2 (Zea mays); experiment: Ability to inhibit maize histone deacetylase enzyme in vitro using [3H]acetate-prelabeled chicken reticulocyte histones at 28 uM; how it was run: as §2
# [17] = biological target: T1, Histone deacetylase HD2 (Zea mays); details: 24.6 uM
# [18] = biological target: T1, Histone deacetylase HD2 (Zea mays); experiment: Ability to inhibit maize histone deacetylase enzyme in vitro using [3H]acetate-prelabeled chicken reticulocyte histones at 24.8 uM; how it was run: as §2
# [19] = biological target: T1, Histone deacetylase HD2 (Zea mays); experiment: Ability to inhibit maize histone deacetylase enzyme in vitro using [3H]acetate-prelabeled chicken reticulocyte histones at 27 uM; how it was run: as §2
# [20] = biological target: T1, Histone deacetylase HD2 (Zea mays); experiment: Ability to inhibit maize histone deacetylase enzyme in vitro using [3H]acetate-prelabeled chicken reticulocyte histones at 30 uM; NI = No inhibition; how it was run: as §2
# [21] = biological target: T1, Histone deacetylase HD2 (Zea mays); experiment: Ability to inhibit maize histone deacetylase enzyme in vitro using [3H]acetate-prelabeled chicken reticulocyte histones at 21.7 uM; how it was run: as §2
# [22] = biological target: T1, Histone deacetylase HD2 (Zea mays); experiment: Ability to inhibit maize histone deacetylase enzyme in vitro using [3H]acetate-prelabeled chicken reticulocyte histones at 22.6 uM; how it was run: as §2
# [23] = biological target: T1, Histone deacetylase HD2 (Zea mays); experiment: Ability to inhibit maize histone deacetylase enzyme in vitro using [3H]acetate-prelabeled chicken reticulocyte histones at 29.8 uM; how it was run: as §2
# [24] = biological target: T1, Histone deacetylase HD2 (Zea mays); details: 22.4 uM
structure (smiles),measurement,setting,value
Cn1cc(C(=O)c2ccc3ccccc3c2)cc1/C=C/C(=O)NO,inhibition,[1],93.8%
same,IC50,Histone deacetylase HD2 [2],115 nM
same,IC50,Histone deacetylase HD2 [3],115 nM
Cn1cc(C(=O)CCc2ccccc2)cc1/C=C/C(=O)NO,IC50,Histone deacetylase HD2 [2],43 nM
same,inhibition,[4],98%
same,IC50,Histone deacetylase HD2 [3],42.7 nM
Cn1cc(C(=O)/C=C/c2ccccc2)cc1/C=C/C=C/C(=O)NO,inhibition,[5],66%
same,IC50,Histone deacetylase HD2 [2],9900 nM
same,IC50,Histone deacetylase HD2 [3],10000 nM
Cn1cc(C(=O)CCCCc2ccccc2)cc1/C=C/C(=O)NO,IC50,Histone deacetylase HD2 [2],110 nM
same,IC50,Histone deacetylase HD2 [3],110 nM
same,inhibition,[6],94%
C/C(=C\c1cc(C(=O)Cc2ccccc2)cn1C)C(=O)NO,IC50,Histone deacetylase HD2 [2],1400 nM
same,inhibition,[7],95%
same,IC50,Histone deacetylase HD2 [3],1410 nM
Cn1cc(C(=O)C2(c3ccccc3)CC2)cc1/C=C/C(=O)NO,IC50,Histone deacetylase HD2 [2],101 nM
same,inhibition,[8],94.2%
same,IC50,Histone deacetylase HD2 [3],100 nM
Cn1cc(C(=O)CCCCCCCc2ccccc2)cc1/C=C/C(=O)NO,IC50,Histone deacetylase HD2 [2],209 nM
same,inhibition,[9],96%
same,IC50,Histone deacetylase HD2 [3],209 nM
Cn1cc(C(=O)c2ccccc2)cc1CC(=O)NO,IC50,Histone deacetylase HD2 [2],34700 nM
same,IC50,Histone deacetylase HD2 [3],34700 nM
Cn1cc(C(=O)c2ccccc2)cc1C=C(C(=O)NO)C(=O)NO,IC50,Histone deacetylase HD2 [2],66000 nM
same,IC50,Histone deacetylase HD2 [3],66100 nM
same,inhibition,[6],22.7%
Cn1cc(C(=O)Cc2ccccc2)cc1CC(=O)NO,IC50,Histone deacetylase HD2 [2],10800 nM
same,inhibition,[10],62.8%
same,IC50,Histone deacetylase HD2 [3],10700 nM
Cn1cc(C(=O)Cc2ccccc2)cc1C=C(C(=O)O)C(=O)O,inhibition,[11],inactive
same,Log IC50,[12],inactive
C/C(=C\c1cc(C(=O)/C=C/c2ccccc2)cn1C)C(=O)NO,IC50,Histone deacetylase HD2 [2],1300 nM
same,IC50,Histone deacetylase HD2 [3],1290 nM
same,inhibition,[13],96%
CC/C(=C\c1cc(C(=O)Cc2ccccc2)cn1C)C(=O)NO,inhibition,[11],inactive
same,Log IC50,[12],inactive
CCCC(CCC)C(=O)O [VALPROATE SODIUM],IC50,Histone deacetylase HD2 [2],128000 nM
CC/C(=C\c1cc(C(=O)c2ccccc2)cn1C)C(=O)NO,inhibition,[14],37%
same,Log IC50,[12],inactive
CC/C(=C\c1cc(C(=O)/C=C/c2ccccc2)cn1C)C(=O)NO,inhibition,[11],inactive
same,Log IC50,[12],inactive
Cn1cc(C(=O)Cc2ccccc2)cc1/C=C/C(=O)NO,IC50,Histone deacetylase HD2 [2],100 nM
same,inhibition,[15],96%
same,IC50,Histone deacetylase HD2 [3],100 nM
Cn1cc(C(=O)c2ccccc2)cc1/C=C/C=C/C(=O)NO,IC50,Histone deacetylase HD2 [2],770 nM
same,inhibition,[16],94%
same,IC50,Histone deacetylase HD2 [3],776 nM
Cn1cc(C(=O)CCCc2ccccc2)cc1/C=C/C(=O)NO,IC50,Histone deacetylase HD2 [2],130 nM
same,IC50,Histone deacetylase HD2 [3],129 nM
same,inhibition,[17],94%
Cn1cc(C(=O)C2CC2c2ccccc2)cc1/C=C/C(=O)NO (stereo unspecified),IC50,Histone deacetylase HD2 [2],310 nM
same,inhibition,[18],97.6%
same,IC50,Histone deacetylase HD2 [3],309 nM
C/C(=C\c1cc(C(=O)c2ccccc2)cn1C)C(=O)NO,IC50,Histone deacetylase HD2 [2],2700 nM
same,IC50,Histone deacetylase HD2 [3],2690 nM
same,inhibition,[19],83%
Cn1cc(C(=O)c2cccc3ccccc23)cc1/C=C/C(=O)NO,inhibition,[1],93.6%
same,IC50,Histone deacetylase HD2 [2],144 nM
same,IC50,Histone deacetylase HD2 [3],145 nM
O=C(CCCCC[C@@H]1NC(=O)[C@H]2CCCCN2C(=O)[C@H](Cc2ccccc2)NC(=O)[C@H](Cc2ccccc2)NC1=O)C1CO1 (stereo partly specified) [TRAPOXIN A] (cyclo(FF[dPip][Aoe(9ξ)])),IC50,Histone deacetylase HD2 [2],10 nM
Cn1cc(C(=O)c2ccccc2)cc1C=C(C(=O)O)C(=O)O,inhibition,[20],inactive
same,Log IC50,[12],inactive
Cn1cc(C(=O)Cc2ccccc2)cc1/C=C/C=C/C(=O)NO,IC50,Histone deacetylase HD2 [2],1480 nM
same,inhibition,[18],89.8%
same,IC50,Histone deacetylase HD2 [3],1480 nM
Cn1cc(C(=O)CCCCCCc2ccccc2)cc1/C=C/C(=O)NO,IC50,Histone deacetylase HD2 [2],266 nM
same,IC50,Histone deacetylase HD2 [3],263 nM
same,inhibition,[21],95%
Cn1cc(C(=O)CCCCCc2ccccc2)cc1/C=C/C(=O)NO,inhibition,[22],97.2%
same,IC50,Histone deacetylase HD2 [2],71 nM
same,IC50,Histone deacetylase HD2 [3],70.8 nM
Cn1c(CC(=O)NO)ccc1C(=O)c1ccccc1,IC50,Histone deacetylase HD2 [2],20500 nM
same,inhibition,[23],61.3%
same,IC50,Histone deacetylase HD2 [3],20400 nM
Cn1cc(C(=O)Cc2ccccc2)cc1C=C(C(=O)NO)C(=O)NO,IC50,Histone deacetylase HD2 [2],200 nM
same,IC50,Histone deacetylase HD2 [3],200 nM
same,inhibition,[24],91%
Cn1cc(C(=O)Cc2ccccc2)cc1CCC(=O)NO,IC50,Histone deacetylase HD2 [2],1200 nM
same,IC50,Histone deacetylase HD2 [3],1200 nM
same,inhibition,[19],96%
Cn1c(CC(=O)NO)ccc1C(=O)Cc1ccccc1,IC50,Histone deacetylase HD2 [2],17100 nM
same,inhibition,[10],64.2%
same,IC50,Histone deacetylase HD2 [3],17000 nM
Cn1cc(C(=O)/C=C/c2ccccc2)cc1/C=C/C(=O)NO,IC50,Histone deacetylase HD2 [2],1000 nM
same,inhibition,[16],95%
same,IC50,Histone deacetylase HD2 [3],1000 nM

# From ChEMBL document CHEMBL1148476, “3-(4-Aroyl-1-methyl-1H-2-pyrrolyl)-N-hydroxy-2-propenamides as a new class of synthetic histone deacetylase inhibitors. 2. Effect of pyrrole-C2 and/or -C4 substitutions on biological activity” (J Med Chem, 2004)
